Experimental data of several laboratories.
Protocols differ between the studies behind these lines.
Target: Serine/threonine-protein kinase D3 (PRKD3, Homo sapiens, UniProt O94806)
One construct used (O94806 1-890): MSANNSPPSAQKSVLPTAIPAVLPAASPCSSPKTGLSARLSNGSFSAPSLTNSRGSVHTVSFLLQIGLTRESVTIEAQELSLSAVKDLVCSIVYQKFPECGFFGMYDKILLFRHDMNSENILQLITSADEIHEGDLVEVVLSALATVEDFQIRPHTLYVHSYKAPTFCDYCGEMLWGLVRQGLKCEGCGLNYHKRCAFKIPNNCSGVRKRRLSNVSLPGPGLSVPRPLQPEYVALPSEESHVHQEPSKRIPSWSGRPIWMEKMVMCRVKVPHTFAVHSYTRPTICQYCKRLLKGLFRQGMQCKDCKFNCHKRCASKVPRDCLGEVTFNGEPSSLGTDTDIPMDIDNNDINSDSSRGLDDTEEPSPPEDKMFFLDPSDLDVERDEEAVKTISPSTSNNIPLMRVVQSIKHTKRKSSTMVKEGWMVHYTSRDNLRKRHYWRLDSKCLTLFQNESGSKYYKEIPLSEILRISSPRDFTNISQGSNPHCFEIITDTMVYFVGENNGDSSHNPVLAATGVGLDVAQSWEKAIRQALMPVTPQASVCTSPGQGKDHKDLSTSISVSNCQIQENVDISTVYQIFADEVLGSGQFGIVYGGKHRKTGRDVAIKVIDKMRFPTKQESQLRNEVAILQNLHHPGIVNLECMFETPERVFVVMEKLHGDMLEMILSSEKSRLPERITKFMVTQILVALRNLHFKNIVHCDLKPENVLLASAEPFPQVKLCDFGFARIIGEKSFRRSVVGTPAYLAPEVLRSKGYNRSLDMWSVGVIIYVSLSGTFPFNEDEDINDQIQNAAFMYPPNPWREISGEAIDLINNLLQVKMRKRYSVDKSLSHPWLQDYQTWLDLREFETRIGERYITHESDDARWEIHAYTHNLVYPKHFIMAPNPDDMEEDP

O=C(c1ccc(Nc2ncc(Cl)c(-c3ccc(Cl)s3)n2)cc1)N1CCC(N2CCCC2)CC1 — remaining binding (binding; competition with immobilised ligand; 1 µM): 3.6%
COc1ccnn2ncc(-c3ccnc(N(C)C)n3)c12 — remaining binding (binding; 1 µM): 100%
Cc1c[nH]c2nccc(Oc3c(F)cc(Nc4cc(Cl)nc(N)n4)cc3F)c12 — remaining binding (cell-free assay; competition with immobilised ligand; 0.1 µM): 100%
Cc1cnn2ncc(-c3ccnc(N(C)C)n3)c2c1 — remaining binding (binding; 1 µM): 98%
Nc1ncc2c(n1)-c1c([nH]c3ccc(C#CC4CC4)cc13)CCCC2 — remaining binding (binding; competition with immobilised ligand; 1 µM): 61%
FC(F)(F)Oc1cccc(-c2cnc3ccc(-c4ccncc4)nn23)c1 — remaining binding (cell-free assay; competition with immobilised ligand; 5 µM): 100%
CNC(=O)c1ccc(Nc2ncc(C(F)(F)F)c(NCc3nccnc3N(C)S(C)(=O)=O)n2)cc1 — remaining binding (cell-free assay; competition with immobilised ligand; 0.1 µM): 100%
CCN1CCN(Cc2ccc(C(=O)Nc3ccc(C)c(Oc4ccc5c(c4)CC(=O)N5)c3)cc2C(F)(F)F)CC1 — remaining binding (binding; competition with immobilised ligand; 1 µM): 100%
CN(C)C(=O)Cn1cc(-c2nc(C3(c4ccc(-c5cnc(N)nc5)cc4)CC3)no2)cn1 — remaining binding (cell-free assay; competition with immobilised ligand; 1 µM): 92%
C[C@@H](c1ccc(-n2cnc3c(N)ncnc32)cc1)N1CCc2nn(C)c(Cc3ccccc3)c2C1=O — remaining binding (binding; competition with immobilised ligand; 0.1 µM): 85%
C[C@@H]1CN(c2cc(-c3n[nH]c4ccc(OC5(C)CC5)cc34)ncn2)C[C@H](C)O1 — remaining binding (cell-free assay; competition with immobilised ligand; 0.1 µM): 82%
N[C@H]1CCN(c2nccc(-c3cnn4ncccc34)n2)C1 — remaining binding (binding; 1 µM): 91%
COc1cnc(Nc2cccc(S(N)(=O)=O)c2)nc1N1CCN(c2ccccc2)C(=O)C1 — remaining binding (binding; competition with immobilised ligand; 1 µM): 92%
Cc1nccc(COC(=O)N2C[C@@H]3[C@@H](CNC(=O)c4ccc5[nH]nnc5c4)[C@@H]3C2)n1 — remaining binding (cell-free assay; competition with immobilised ligand; 1 µM): 100%
O=C(c1ccc(Nc2nccc(-c3cc4ccccc4s3)n2)cc1)N1CCC(N2CCCC2)CC1 — remaining binding (binding; competition with immobilised ligand; 1 µM): 50%
c1cnn2ncc(-c3ccnc(N4CCC45COC5)n3)c2c1 — remaining binding (binding; 1 µM): 71%
Cc1cnc(Nc2ccc(C(=O)N3CCC(N4CCCC4)CC3)cc2)nc1-c1cc2ccccc2s1 — remaining binding (binding; competition with immobilised ligand; 1 µM): 37%
CN(C)c1nccc(-c2cnc3ncccn23)n1 — remaining binding (binding; 1 µM): 100%
FC(F)(F)c1ccc2c(c1)nc(-c1cccnc1)n2C1CC1 — remaining binding (cell-free assay; competition with immobilised ligand; 1 µM): 100%
C[C@H]1CCN(c2nccc(-c3cnn4ncccc34)n2)C1 — remaining binding (binding; 1 µM): 59%
O=C(Nc1c[nH]nc1C(=O)NC1CCNCC1)c1cc(F)cc(F)c1 — remaining binding (binding; competition with immobilised ligand; 1 µM): 100%
